Measurements as given in paper PMC9086222 (RSC Advances, 2018).
Where two headings read alike, the source gives them in different places.

Legend:
[1] = predicted; octanol/water; cited from earlier work
Caco-2 cell monolayers [2] = assay: Dioxin transport and cellular association in static Transwell model; assay type: in vitro ADME, human; conditions: 24 h; for Mass balance (sum of AP, BL compartments and cellular fraction): Transwell, 0.2 ng/mL mixture, n = 3
Outline: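 Caco-2 seeded at 40 000 cells per cm2 on 12-well polyester Transwell inserts (0.4 μm pores, 1.12 cm2) in DMEM+, with medium changed every other day for 21 days. Apical side received DMEM+ with 0.2 ng mL−1 dioxin mixture (1% DMSO); basolateral side received plain DMEM+; exposure 24 h. Both compartments' medium, hexane rinses and trypsinised, freeze–thaw-lysed cells were analysed by GC-HRMS.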

Caco-2 cell monolayers [3] = assay: Dioxin transport and cellular association in dynamic gut-on-a-chip model; assay type: in vitro ADME, human; conditions: 24 h; for Mass balance (sum of AP, BL compartments and cellular fraction): Chip, 0.2 ng/mL each congener, n = 3
Outline: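 Caco-2 seeded at 75 000 cells per cm2 on a porous polyester membrane clamped between glass slides. Cells attached 72 h without flow, then both sides were perfused 7 days at 25 μL h−1 with 10 mM-bicarbonate DMEM+ at 37 °C. Apical medium then carried 17 congeners (0.2 ng mL−1 each, 1% DMSO) for 24 h. Compartment eluents, hexane rinses and trypsinised, freeze–thaw-lysed cells were analysed by GC-HRMS.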

[4] = cited from earlier work
Caco-2 cells = conditions: 90 minutes exposure to 3.4 × 10^−2 μCi mL^−1 U-14C-TCDD; cited from earlier work
Caco-2 cell monolayer = conditions: 24 h; 2.5 nM 2,3,7,8-TCDD; cited from earlier work
[5] = static model (Transwell), 0.2 ng/mL
[6] = dynamic model (chip), 0.2 ng/mL

Compound	log P [1]	Mass balance (sum of AP, BL compartments and cellular fraction) (Caco-2 cell monolayers [2])	Mass balance (sum of AP, BL compartments and cellular fraction) (Caco-2 cell monolayers [3])	other results
Clc1cc2c(c(Cl)c1Cl)Oc1cc(Cl)c(Cl)c(Cl)c1O2 [1,2,3,6,7,8-HxCDD]	7.4	92 ± 1%	92 ± 5%	
Clc1cc(Cl)c(-c2cc(Cl)c(Cl)cc2Cl)cc1Cl [#153]				log P [4]: > 5
Clc1cc2oc3c(Cl)c(Cl)c(Cl)c(Cl)c3c2cc1Cl [1,2,3,4,7,8-HxCDF]	6.9	85 ± 2%	97 ± 7%	
Clc1cc2c(c(Cl)c1Cl)Oc1c(Cl)c(Cl)c(Cl)c(Cl)c1O2 [1,2,3,4,6,7,8-HpCDD]		83 ± 2%	97 ± 7%	
Clc1ccc(Cl)c(-c2cc(Cl)ccc2Cl)c1 [PCB#52]				log P [4]: > 5
Clc1cc2c(oc3cc(Cl)c(Cl)c(Cl)c32)c(Cl)c1Cl [1,2,3,6,7,8-HxCDF]	6.9	93 ± 1%	94 ± 5%	
Clc1cc2c(c(Cl)c1Cl)Oc1c(cc(Cl)c(Cl)c1Cl)O2 [1,2,3,7,8,9-HxCDD]	7.4	93 ± 1%	93 ± 5%	Relative amount in the cellular fraction (of total exposure) (Caco-2 cell monolayers [2]; [5]): 22.5%; Relative amount in the cellular fraction (of total exposure) (Caco-2 cell monolayers [3]; [6]): 33%
Clc1cc2oc3cc(Cl)c(Cl)c(Cl)c3c2c(Cl)c1Cl [1,2,3,7,8,9-HxCDF]	7.4	84 ± 2%	91 ± 6%	
Clc1cc(Cl)c(-c2cc(Cl)c(Cl)c(Cl)c2Cl)cc1Cl [#180]				log P [4]: > 5
Clc1cc2oc3c(Cl)c(Cl)c(Cl)c(Cl)c3c2c(Cl)c1Cl [1,2,3,4,7,8,9-HpCDF]		83 ± 2%	97 ± 7%	
Clc1cc2c(oc3c(Cl)c(Cl)c(Cl)c(Cl)c32)c(Cl)c1Cl [1,2,3,4,6,7,8-HpCDF]	7.9	93 ± 1%	97 ± 5%	
Clc1ccc(-c2cc(Cl)c(Cl)cc2Cl)cc1Cl [#118]				log P [4]: > 5
Clc1cc2c(cc1Cl)Oc1cc(Cl)c(Cl)cc1O2 [2,3,7,8-TCDD, 2,3,7,8-tetrachlorodibenzo-p-dioxin]		81 ± 2%	85 ± 5%	Apical concentration transported to the basal compartment (Caco-2 cells): less than 1.5%; Steady-state cellular association (Caco-2 cells): approximately 13%; Transported across the Caco-2 cell monolayer (Caco-2 cell monolayer): 15%; Relative amount in the cellular fraction (of total exposure) (Caco-2 cell monolayers [2]; [5]): approximately 39%; Transport across the monolayer (basal side compared to total exposed amount) (Caco-2 cell monolayers [2]; [5]): 3%; Relative amount in the cellular fraction (of total exposure) (Caco-2 cell monolayers [3]; [6]): ~56%; Transport across the monolayer (basal side compared to total exposed amount) (Caco-2 cell monolayers [3]; [6]): 3%
Clc1cc2c(oc3c(Cl)c(Cl)c(Cl)cc32)c(Cl)c1Cl [2,3,4,6,7,8-HxCDF]	7.1	87 ± 2%	97 ± 7%	
